Experimental data: ChEMBL document CHEMBL1132931, “Screening of new antioxidant molecules using flow cytometry” (2000)
Active and inactive are the calls of the source. The rule behind the calls is not given here.

What was measured:
[1] = Glutathione peroxidase-like activity at 10x(E -3) M concentration as NADP+/L/min; type: functional
[2] = Glutathione peroxidase-like activity in relative to Ebselen glutathione peroxidase-like activity; type: functional; set-up: concentration or dose not given beside the values
Outline: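 Glutathione peroxidase-like activity by the Paglia and Valentine method. Compound solution (100 µL) was added to phosphate buffer, pH 7, with H2O2 and GSH (1.5 × 10-1 M stock in 0.01 M HCl). NADP+ formation was read at 340 nm and expressed as µmol NADP+/L/min. Blanks checked direct NADPH oxidation by compounds. Ebselen was run as the reference.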

[3] = test system: Murine-murine hybridoma (mark 3); test: (§1) Antioxidative property against stable murine-murine hybridoma (Mark 3) cell line; type: functional
[4] = Glutathione peroxidase-like activity at 10x(E -2) M concentration as NADP+/L/min; type: functional
Mus musculus [5] = organism: Mus musculus; test: Glutathione peroxidase-like activity at 10x(E -4) M concentration measured as NADP+/L/min; type: functional
[6] = Glutathione peroxidase-like activity in relation to Ebselen glutathione peroxidase-like activity; type: functional; set-up: concentration or dose not given beside the values
[7] = Glutathione peroxidase-like activity at 10x(E -2) M concentration; type: functional
Mus musculus [8] = organism: Mus musculus; test: as §1; type: functional
[9] = Glutathione peroxidase-like activity at 10x(E -4) M concentration as NADP+/L/min; traces; type: functional
Mus musculus [10] = organism: Mus musculus; test: Antioxidative property against stable murine-murine hybridoma (Mark 3) cell line; fluorescence at 488 nm; type: functional, organism-based
Mus musculus [11] = organism: Mus musculus; test: Antioxidative property against stable murine-murine hybridoma (Mark 3) cell line; no effect; type: functional, organism-based

Compound | Activity [1] [µM] | Activity [2] [%] | Effective molarity [3] [M l-1] | Activity [4] [µM] | Activity (Mus musculus [5]) | Activity [6] [%] | Activity [7] [µM] | Effective molarity (Mus musculus [8]) [M l-1] | Activity [9] | Effective molarity (Mus musculus [10]) | NE (Mus musculus [11])
O=c1c2ccccc2[se]n1-c1ccccc1 [EBSELEN] | 111 | 100 | 1e-05 | 1050 | – | – | – | – | – | – | –
c1ccc2c3c([nH]c2c1)-c1ccsc1SC3 | 71 | 7 | 1e-05 | 75 | 44 µM/min | – | – | – | – | – | –
COc1ccc2[nH]c3c(ccc4ccsc43)c2c1 | 22 | – | – | 60 | 4 µM/min | 6 | – | – | – | – | –
COc1ccc2[nH]c3c(c2c1)-c1cccc(OC)c1C3=O | 26 | – | 1e-05 | 58 | 11 µM/min | 6 | – | – | – | – | –
CCOC(=O)c1c2[nH]c3ccccc3c2cc2nc(C)sc12 | 46 | – | 1e-05 | 506 | 33 µM/min | 48 | – | – | – | – | –
COC(=O)c1cc2ccc3c(c4ccccc4n3C)c2[se]1 | 31 | 10 | 1e-05 | 104 | 29 µM/min | – | – | – | – | – | –
Cc1nc2ccc3[nH]c4ccccc4c3c2s1 | 29 | – | – | 93 | 20 µM/min | 9 | – | – | – | – | –
COc1ccc2[nH]c3ccc4nc(C)sc4c3c2c1 | 35 | – | – | – | 33 µM/min | 6 | 64 | – | – | – | –
COc1cccc2c1C(=O)c1[nH]c3ccccc3c1-2 | 29 | – | – | 369 | 20 µM/min | 35 | – | 1e-06 | – | – | –
Cn1cnc2c3[nH]c4ccccc4c3ccc21 | 20 | – | 1e-05 | 42 | 29 µM/min | 4 | – | – | – | – | –
CCOC(=O)c1sc(SC)c2c1ccc1c3cc(OC)ccc3[nH]c12 | 9 | – | – | 151 | 26 µM/min | 14 | – | – | – | – | –
CCOC(=O)c1c2[nH]c3ccc(OC)cc3c2cc2nc(C)sc12 | 58 | – | 1e-05 | 215 | 40 µM/min | 21 | – | – | – | – | –
CS(=O)(=O)n1c2c(c3ccccc31)-c1nn[se]c1CC2 | 33 | 13 | 0 | 140 | 31 µM/min | – | – | – | – | – | –
COc1ccc2[nH]c3c4ccsc4ccc3c2c1 | 20 | – | 1e-06 | 47 | 13 µM/min | 4 | – | – | – | – | –
CCOC(=O)c1sc(SC)c2c1ccc1c3ccccc3[nH]c12 | 38 | – | – | 133 | – | 13 | – | – | traces | fluorescence at 488 nm | –
CCOC(=O)c1cc2ccc3c(c4ccccc4n3C)c2s1 | – | – | 0.0001 | – | – | 11 | – | – | – | – | –
c1ccc2c(c1)[nH]c1c2ccc2[se]nnc21 | 31 | 5 | – | 51 | 20 µM/min | – | – | – | – | – | inactive
c1ccc2c(c1)[nH]c1c2ccc2ccsc21 | 20 | 2 | 1e-05 | 25 | 27 µM/min | – | – | – | – | – | –
CS(=O)(=O)n1c2ccccc2c2c3nn[se]c3ccc21 | 33 | 4 | 0.0001 | 46 | 29 µM/min | – | – | – | – | – | –
c1ccc2c(c1)[nH]c1c3ccsc3ccc21 | 25 | 6 | 1e-05 | 60 | 26 µM/min | – | – | – | – | – | –
VITAMIN E | 33 | – | 1e-10 | 20 | 15 µM | 2 | – | – | – | – | –
CCOC(=O)c1cc2ccc3c(c4ccccc4n3C)c2o1 | 15 | – | 0.0001 | 53 | 33 µM/min | 5 | – | – | – | – | –
CS(=O)(=O)n1c2c(c3ccccc31)CCc1[se]nnc1-2 | 31 | 23 | 0.0001 | 246 | 18 µM/min | – | – | – | – | – | –
